# Compound activity (PubChem BioAssay)
# AHR activator: AHR activators, primary screen, cell-based, luminescence, luciferase reporter, human; 320,000 tested, 2.5% active; AHR-responsive luciferase reporter cells; Aryl hydrocarbon receptor (Homo sapiens), P35869; activation, % at 5 µM; in the data active = activation above about 47%
# bovine MsrA act: bovine MsrA enzyme activators, primary screen, biochemical, absorbance, HTS; purified bovine MsrA, absorbance read-out; activation, % at 10.6 µM; 360,000 tested, 0.3% active; AID 602163, 2012; in the data active = activation above about 7.5%
# MsrA inhibitor: bovine MsrA enzyme inhibitors, primary screen, biochemical, absorbance, HTS; purified bovine MsrA, absorbance read-out; AID 651718, 2012; inhibition, % at 15.5 µM; Methionine sulfoxide reductase A (Bos taurus); 360,000 tested, 0.75% active; in the data active = inhibition above about 4.5%
# AI-2 QS mod: Vibrio harveyi AI-2 quorum sensing modulators, primary screen, JMH597 strain, luminescence/OD600 ratio. Vibrio harveyi JMH597 AI-2 luminescence/OD600 ratio, 9 h; stronger effect = lower value; strain lacks LuxN and CqsS sensors; 0 = neutral-control median. activity change, % at 7.5 µM. 300,000 tested, 0.4% active; in the data active = activity change below about -75%, passing the limit was not always enough; inconclusive = no clear call, values can overlap the other calls;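 also: luminescence divided by OD600 gain over 9 h not by final OD600 alone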
# Tb MetRS inh: T. brucei MetRS inhibitors, primary screen, biochemical, luminescence; methionyl-tRNA synthetase (Trypanosoma brucei brucei); purified T. brucei MetRS, ATP depletion, Kinase-Glo luminescence; inhibition, % at 11.9 µM; 360,000 tested, 0.4% active;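 active = inhibition above a per-plate cutoff of the control wells' mean inhibition plus 3 SD, cut at about 5.5% in these data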
#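 assay system = parasite MetRS enzyme | timing = 15 min preincubation, 2 h reaction, all 25 °C | evaluation = percent inhibition relative to median high and low control wells | medium = HEPES buffer containing pyrophosphatase, BSA, spermine, DTT | compound = single dose, 11.9 µM final nominal, 0.9% final DMSO | detection = Kinase-Glo luminescence, ATP depletion format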
# m5-HT2A agonist: mouse Htr2a agonists via beta-arrestin recruitment, primary screen, cell-based, luminescence; 5-hydroxytryptamine receptor 2A (Mus musculus), P35363; CHO-K1 mHTR2A beta-arrestin complementation; percent of 30 µM serotonin response; activation, % at 7.6 µM; 360,000 tested, 0.66% active; AID 624169, 2012;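 active = activation above a run cutoff, the mean activation of all tested compounds plus 3 SD, cut at about 14% in these data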
# Target sequence (P35363 whole entry, looked up): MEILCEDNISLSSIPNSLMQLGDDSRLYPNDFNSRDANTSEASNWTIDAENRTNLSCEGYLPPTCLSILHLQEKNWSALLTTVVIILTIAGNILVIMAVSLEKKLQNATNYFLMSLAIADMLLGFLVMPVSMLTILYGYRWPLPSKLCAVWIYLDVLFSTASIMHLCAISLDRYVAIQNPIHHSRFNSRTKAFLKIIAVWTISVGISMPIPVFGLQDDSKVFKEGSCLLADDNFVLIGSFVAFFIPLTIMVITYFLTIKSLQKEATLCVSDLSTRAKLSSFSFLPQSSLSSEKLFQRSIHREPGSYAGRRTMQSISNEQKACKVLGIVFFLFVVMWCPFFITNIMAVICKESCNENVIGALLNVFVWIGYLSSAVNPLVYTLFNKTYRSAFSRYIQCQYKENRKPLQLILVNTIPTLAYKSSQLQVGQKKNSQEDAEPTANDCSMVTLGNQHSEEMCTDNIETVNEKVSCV
# Numbers stand for hits; 0 = inactive; ? = inconclusive; - = no result shown. A selection: hits, their analogues and other compounds. The true share with any hit is near 4.4%.
SMILES,AHR activator,bovine MsrA act,MsrA inhibitor,AI-2 QS mod,Tb MetRS inh,m5-HT2A agonist
O=C(CNC1CCCCC1)Nc1cccc(C(F)(F)F)c1,0,0,0,0,0,0
Cc1cc(N2CCN(c3ccccc3)CC2)nc(-c2ccccc2O)n1,78,0,0,0,0,0
CCOc1ncccc1C(=O)Nc1c(C)n(C)n(-c2ccccc2)c1=O,0,0,0,0,0,0
COc1cccc(C(=O)/C=C2\Sc3ccccc3N2C)c1,58,0,0,0,0,0
C/C(=N/Nc1nc(C)cc(-c2ccccc2)n1)c1ccco1,0,0,0,0,0,0
Cc1nnc(NC(=O)c2sc3ccccc3c2Cl)s1,48,0,0,0,0,0
Cc1nc2nc(-c3ccccc3)nn2c(C)c1C,0,0,0,0,0,0
N#Cc1c(C(F)(F)F)cc(-c2cccs2)nc1SCc1cccnc1,0,0,0,0,0,17
CC1(C2CCC3C4CCC5CC6(CCC5(C)C4C(=O)CC32C)OCCO6)OCCO1 (centres undefined),-,0,0,-,0,0
COc1cccc(OC)c1C(=O)Nc1ccc(N2CCCC2)cc1,50,0,0,0,0,0
O=C(Cc1ccsc1)NCC(=O)Nc1ccccc1Br,0,0,0,-,0,0
CN1/C(=C\C(=O)c2cccnc2)Sc2ccccc21,0,0,0,0,0,0
CC(OC(=O)c1ccc([N+](=O)[O-])o1)C(=O)Nc1nc(-c2ccc(F)c(F)c2)cs1 (centres undefined),-,0,0,-,0,0
CN1CCSc2ccc(C(=O)NCc3ccccc3)cc21,62,0,0,0,0,0
O=C(Nc1ccc(-c2noc(-c3ccccc3F)n2)cc1)c1cccs1,0,0,0,0,0,0
COc1ccc2[nH]c(C)c(CCN(Cc3cccs3)C(=S)Nc3ccc(F)cc3)c2c1,0,0,-,0,0,0
CC(C)N1CCC2(CC1)N=C(c1ccc3c(c1)OCO3)CC(c1cc(Cl)ccc1O)N2 (centres undefined),76,0,0,0,0,0
COc1cc2c(cc1NC(=O)CSc1nnc(Cc3cccs3)n1C)oc1ccccc12,47.1,0,0,0,0,0
COc1cc(-c2nc3ccccn3c2NCc2ccccc2)ccc1SC1CCCCC1,69,0,-,0,0,0
Cc1nc2cc3ccccc3cc2c(=O)[nH]1,0,0,0,0,0,0
CC[C@]12c3[nH]c4cc(CCC(=O)N(C)C)ccc4c3CCN1C(=O)[C@@H](CC(=O)NCCCn1ccnc1)C[C@@H]2C(=O)N1CCN(C(=O)c2ccco2)CC1,-,0,0,-,0,0
Cc1cc(=O)[nH]c(Nc2ccc(N(C)C)cc2)n1,55.4,0,0,0,0,0
O=C(Nc1ccccc1-c1nc2ccccc2s1)C1=COCCO1,93.1,0,0,0,0,0
Cc1cc(C)cc(N(C(C)C(=O)N2CCCC2)S(C)(=O)=O)c1 (centres undefined),0,0,0,0,0,0
O=C(CC(=O)c1ccccc1)c1ccccc1,-,0,0,-,0,0
SMILES,AHR activator,bovine MsrA act,MsrA inhibitor,AI-2 QS mod,Tb MetRS inh,m5-HT2A agonist
C/C(=N\O)c1noc(C)c1C(=O)Nc1nccs1,50.1,0,0,0,0,0
CC(C)[C@H](NC(=O)c1ccc(Cl)cc1Cl)C(=O)N1CCC[C@H]1C(=O)NCc1ccccc1,-,-,0,-,-,-
COc1ccc(NC(=O)c2ccc3c(c2)N(C)CCS3)cc1,72,0,0,0,0,0
Cc1ccccc1NC(=O)c1ccccc1NC(=O)c1ccco1,0,0,0,0,0,0
CC1=NN(c2ccc(Cl)cc2)C(=O)C1C(c1cccc(O)c1)c1c(C)[nH]n(-c2ccc(Cl)cc2)c1=O (centres undefined),67,0,-,0,0,0
COC(=O)[C@]1(CC(C)C)NC=C(C(=O)c2ccccc2)[C@@H]1c1cccc(C(F)(F)F)c1,-,-,0,-,-,-
COCn1c(-c2ccc(OC)c(OC)c2)nc2ccccc21,0,0,0,0,0,0
COC(=O)c1scc(C)c1N1C(=O)c2ccccc2C1=O,0,0,0,0,0,0
COC(=O)C1=C(C)N(Cc2ccccc2C(F)(F)F)C(=NCc2ccc3c(c2)OCO3)NC1c1ccc(C(F)(F)F)cc1 (centres undefined),-,-,0,-,-,-
Oc1ccccc1-c1nc(NCC2CCCO2)c2ccccc2n1 (centres undefined),0,0,0,0,0,0
O=C(Nc1ccccc1Cl)C(=O)c1cn(CC(=O)N2CCOCC2)c2ccccc12,73,0,0,0,0,0
CC(C)C[C@H]1CN([C@@H](Cc2ccccc2)CN2CCC[C@H]2CN2C(=O)C(=O)NC[C@@H]2Cc2ccc(O)cc2)C(=O)C(=O)N1CC1CCCCCC1,-,0,0,-,0,0
C=CCN=c1scc(-c2ccc(F)cc2)n1/N=C/c1ccccn1,47.9,0,0,0,0,0
CC(=O)Nc1ccc(S(=O)(=O)NC2(C(F)(F)F)NC(=O)N(CC(C)C)C2=O)cc1 (centres undefined),58,0,0,0,0,0
CN(C)C(=O)CSc1nnc2sc3ccccc3n12,57,0,0,0,0,0
O=C(Nc1ccc(Cl)c(C(F)(F)F)c1)C1Cc2c(-c3ccc4c(c3)OCO4)ccnc2O1 (centres undefined),-,0,0,-,0,0
Cn1sc2ccccc2c1=O,-,7.8,0,-,0,0
CC(=O)Nc1ccc(-c2csc(NC(=O)Cc3cccc(F)c3)n2)cc1,0,0,0,0,0,0
COc1ccc(C(=O)NCc2ccc3c(c2)OCO3)cc1S(=O)(=O)N1CCCC1,0,0,0,-,0,0
O=C(c1cccs1)N(C(=O)c1cccs1)c1ccc(Br)cn1,0,0,0,0,0,0
COc1ccc2[nH]c(C)c(CCN(Cc3cccs3)C(=S)Nc3ccccc3)c2c1,0,0,0,0,0,0
COCCNC(=O)C(c1ccc(F)cc1)N(C(=O)CCC(=O)Nc1ccccn1)c1cccc(C)c1 (centres undefined),0,0,0,-,0,0
c1ccc(Cn2nnnc2C(c2cccnc2)N2CCN(c3ccccc3)CC2)cc1 (centres undefined),79,0,0,0,0,0
COc1ccccc1C(=O)N/C(N)=N/c1nc2ccccc2o1,69,0,0,0,0,0
CCCCCCSc1cc(-c2nc3cc(C)ccn3c2NC2CCCCC2)ccc1OC,0,0,0,0,0,0
SMILES,AHR activator,bovine MsrA act,MsrA inhibitor,AI-2 QS mod,Tb MetRS inh,m5-HT2A agonist
O=C(Nc1nccs1)c1ccc2ccccc2c1,54,0,0,0,0,0
COc1cccc(NC(=O)c2ccc3nsnc3c2)c1,0,0,0,0,0,0
CCCCCCSc1cc(-c2nc3cnccn3c2NCc2ccccc2)ccc1OC,49,0,-,0,0,0
COc1ccc(S(=O)(=O)N2CCN(C(=O)COc3ccc(C)c(C)c3)CC2)cc1OC,0,0,0,0,0,0
COc1cc2c(cc1NC(=O)CSc1nc3ccc(C)cc3[nH]1)oc1ccccc12,57.3,-,-,0,-,-
CCN(CC)C(=O)C1=C(C)N(Cc2ccccc2)C(=O)C(CC(=O)NCCN2CCOCC2)C1 (centres undefined),-,0,0,-,0,0
CC(=O)N1C[C@@H](CO)[C@@H]2C[C@H]1c1ccccc1N2C,-,-,0,-,-,-
CCOC(=O)c1nn(-c2ccc3c(c2)OCO3)cc1O,0,0,5.9,0,0,0
O=C(Nc1nnc(Cc2ccccc2)s1)c1ccccc1,54,0,0,0,0,0
COc1ccccc1NC(=O)CC(=O)Nc1ccccc1OC,69,0,0,0,0,0
